This experiment can be described thus: inhibitors of GR-EGFP nuclear translocation, primary screen, dynein cargo transport inhibitor project, imaging, high-content, 3617.4 mouse cells (AID 1381). The note with it: at 20 µM, stimulated with dexamethasone, 1 µM. A digest of the protocol: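 Medium: Induction medium lacking tetracycline, stripped serum | Probe or stimulus: 1.0 µM final dexamethasone stimulus | Schedule: 48 h induction, then 1 h compound, then 30 min agonist, 37 °C | Signal: Automated 10x imaging of fixed Hoechst-stained cells | Evaluation: Per-cell GR-EGFP intensity, nucleus versus surrounding cytoplasmic ring, well-averaged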

Where [1] appears, read: measured here: cell count per field.
Setting [2] is: measured here: cytoplasmic GR-EGFP intensity, stronger effect = higher value.
[3] abbreviates: measured here: nuclear GR-EGFP intensity, stronger effect = lower value.

Among all 220,000 compounds or so, about 1,000 (0.45%) were called active.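 Rule for the calls: active = plate z-score of nuclear minus cytoplasmic receptor signal below a set negative limit, without overly bright fluorescence or cell loss (cut at about -3.5 in these data, passing the limit was not always enough); inactive = the rest, inconclusive results apart.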 Many of the other results were omitted from the sample, so actives are more common in it than they were.

Consider `Clc1ccc(CN2CCN(/N=C/c3cccnc3)CC2)cc1`, for which the z-score is, setting by setting: (stronger effect = lower value) -0.266 (inactive); under setting [1], 0.201; under setting [2], -0.295; under setting [3], -0.167.

Turning to `O=C(/C=C/c1ccccc1)c1ccccc1O`, the z-score by setting is: (stronger effect = lower value) -0.596 (inactive); under setting [1], 0.171; under setting [2], -0.18; under setting [3], 0.0198.

On to `CC(C)(C)c1cc(NC(=O)NN2CCOCC2)nn1-c1c(Cl)cc(Cl)cc1Cl`, for which the z-score was 0.305 (inactive) (stronger effect = lower value), 0.973 under setting [1], -0.287 under setting [2] and -0.0782 under setting [3].

Turning to `Nc1ccccc1SC(C[N+](=O)[O-])c1ccccc1` (configuration not stated), the z-score runs as follows: (stronger effect = lower value) -4.57 (active); under setting [1], -0.167; under setting [2], 2.56; under setting [3], -1.84.

Regarding `C=CCOC(=O)C1=C[C@@H](c2ccccc2)C[C@@H](OCc2ccc(CO)cc2)O1`, the z-score by setting is: (stronger effect = lower value) -0.243 (inactive); under setting [1], -0.581; under setting [2], -0.228; under setting [3], 0.233.

Take `CC1CCN(C(=O)c2ccc(CSc3ccc(Cl)cc3)cc2)CC1`: the z-score is -0.555 (inactive) (stronger effect = lower value), 0.71 under setting [1], -0.258 under setting [2] and -0.29 under setting [3].

`CCOc1ccc(C(=O)NC2CCN(CC(=O)NCc3cccs3)CC2)cc1`: the z-score reads like this: (stronger effect = lower value) -1.07 (inactive); under setting [1], -0.199; under setting [2], -0.19; under setting [3], -0.737.

Turning to `O=c1oc(/C=C/c2ccccc2)nc2ccccc12`, the z-score was 1.7 (inactive) (stronger effect = lower value), -1.1 under setting [1], -0.0815 under setting [2] and 0.729 under setting [3].

For the compound `COc1ccc(C2/C=C\CN(S(=O)(=O)c3cccs3)CC(=O)N2Cc2ccc(F)cc2)cc1` (configuration not stated), the z-score runs as follows: (stronger effect = lower value) 1.14 (inactive); under setting [1], -0.515; under setting [2], -0.824; under setting [3], 0.466.

As to `Cc1c(C#N)c(NC(=O)c2ccccc2)n(Cc2ccccc2)c1C`, the z-score was -0.291 (inactive) (stronger effect = lower value), 0.341 under setting [1], -0.155 under setting [2] and -0.456 under setting [3].

With `O=c1[nH][nH]c(=O)c2cc(N3CCCC3)ccc12`, the z-score reads like this: (stronger effect = lower value) -0.37 (inactive); under setting [1], 0.302; under setting [2], -0.256; under setting [3], 0.0156.

With `O=C(O)c1ccccc1OCc1ccccc1Cl`, the z-score by setting is: (stronger effect = lower value) 1.56 (inactive); under setting [1], -0.166; under setting [2], -0.834; under setting [3], 1.06.

As to `O=C(NCCCN1CCOCC1)c1ccc([N+](=O)[O-])cc1[N+](=O)[O-]`, the z-score was -0.163 (inactive) (stronger effect = lower value), 0.317 under setting [1], -0.243 under setting [2] and 0.0502 under setting [3].

For `N#Cc1cccc(NC(=O)COC(=O)c2ccccc2C(=O)c2ccc(Cl)c([N+](=O)[O-])c2)c1`, the z-score (stronger effect = lower value) was -0.407 (inactive), the z-score under setting [1] is 0.615, the z-score under setting [2] was -0.326 and the z-score under setting [3] came to -0.496.

As for `COc1cccc(C(=O)Oc2cc(C)[nH]c(=O)c2[N+](=O)[O-])c1`, the z-score is 1.66 (inactive) (stronger effect = lower value), -1.05 under setting [1], -0.136 under setting [2] and 0.869 under setting [3].

As for `COc1ccc(C(CCN(Cc2ccc(OC)c(OC)c2)C(=O)CCl)c2ccccc2)cc1` (configuration not stated), the z-score is -5.18 (active) (stronger effect = lower value), -0.271 under setting [1], 0.893 under setting [2] and -2.94 under setting [3].

As for `CC1(C)COC(c2cccn2Cc2ccccc2Cl)=N1`, the z-score is -0.905 (inactive) (stronger effect = lower value), 0.489 under setting [1], -0.115 under setting [2] and 0.38 under setting [3].

Regarding `O=C(NCC1CCCO1)c1cc(-c2ccccc2)nc2ccccc12` (configuration not stated), the z-score (stronger effect = lower value) was 0.068 (inactive), the z-score under setting [1] was determined as 0.631, the z-score under setting [2] was -0.236 and the z-score under setting [3] was 0.0806.

Take `CCC(=O)Nc1cccc(C2=NOC3(C2)C[C@@H](C(N)=O)N(C(=O)c2cc([N+](=O)[O-])cc([N+](=O)[O-])c2C)C3)c1` (some centres not stated): the z-score is, setting by setting: (stronger effect = lower value) -0.341 (inactive); under setting [1], -0.348; under setting [2], -0.641; under setting [3], 0.119.

Regarding `O=C(COC(=O)c1ccccc1)Nc1cccc(S(=O)(=O)N2CCOCC2)c1`, the z-score (stronger effect = lower value) was 0.599 (inactive), the z-score under setting [1] amounted to -0.0984, the z-score under setting [2] is -0.271 and the z-score under setting [3] was 0.704.

In the case of `Cc1cc(NC(=O)Nc2ccc(Cl)cc2)n(-c2ccccc2)n1`, the z-score is -0.438 (inactive) (stronger effect = lower value), -0.392 under setting [1], -0.229 under setting [2] and 0.639 under setting [3].

Regarding `CC(=O)Cn1ncc(N2CCOCC2)c(Br)c1=O`, the z-score by setting is: (stronger effect = lower value) 1.61 (inactive); under setting [1], -0.679; under setting [2], -0.251; under setting [3], 0.837.

For `Cc1nn(C)c(Oc2ccccc2)c1[N+](=O)[O-]`, the z-score is -0.413 (inactive) (stronger effect = lower value), 0.292 under setting [1], -0.104 under setting [2] and 0.119 under setting [3].

As to `Cc1ccc(S(=O)(=O)N(C)c2ccc(OCC(=O)NC3=NCCS3)cc2)cc1`, the z-score runs as follows: (stronger effect = lower value) 0.77 (inactive); under setting [1], -1.53; under setting [2], 0.171; under setting [3], 1.46.

In the case of `Nc1ccccc1SCc1cc([N+](=O)[O-])cc2c1OCOC2`, the z-score was -0.839 (inactive) (stronger effect = lower value), 0.822 under setting [1], 3.91 under setting [2] and 0.0233 under setting [3].

In the case of `COc1cc2c(cc1OC)C(Nc1ccc(S(N)(=O)=O)cc1)=NC(C)(C)C2`, the z-score was 0.371 (inactive) (stronger effect = lower value), 0.476 under setting [1], -0.265 under setting [2] and 0.242 under setting [3].

Turning to `O=C(Nc1ccc(Cl)cc1)c1ccsn1`, the z-score is, setting by setting: (stronger effect = lower value) 1.02 (inactive); under setting [1], -1.19; under setting [2], -0.158; under setting [3], 1.14.

Turning to `O=C(Nc1ccccc1)c1nnsc1S(=O)(=O)c1ccc(Cl)cc1`, the z-score is -5.03 (active) (stronger effect = lower value), 0.905 under setting [1], 0.759 under setting [2] and -1.85 under setting [3].

With `C=CCOC(=O)C1=C(C)OC(N)=C(C#N)C1c1ccc(F)cc1` (configuration not stated), the z-score reads like this: (stronger effect = lower value) -1.1 (inactive); under setting [1], 0.643; under setting [2], -0.165; under setting [3], -0.354.

As to `Cc1ccc(OCC(=O)Nc2cccc3c2CCCC3)cc1C`, the z-score is, setting by setting: (stronger effect = lower value) -0.29 (inactive); under setting [1], 0.502; under setting [2], -0.193; under setting [3], -0.445.

On to `Cc1cccc(Oc2c([N+](=O)[O-])c(=O)n(C)c3ccccc23)c1`, for which the z-score was -4.31 (active) (stronger effect = lower value), 0.72 under setting [1], 0.943 under setting [2] and -2.29 under setting [3].

For the compound `O=C(c1cccs1)N1CCN(C(=O)N2CCOCC2)CC1`, the z-score reads like this: (stronger effect = lower value) -0.705 (inactive); under setting [1], 0.766; under setting [2], -0.299; under setting [3], -0.226.

With `Cc1cc(-c2n[nH]c(=S)n2/N=C/c2ccco2)n[nH]1`, the z-score (stronger effect = lower value) is 0.146 (inactive), the z-score under setting [1] is -0.499, the z-score under setting [2] amounted to -0.239 and the z-score under setting [3] is -0.0329.

The values are drawn from PubChem BioAssay AID1381 (University of Pittsburgh Molecular Library Screening Center, 2008).
